Among the data in ChEMBL document CHEMBL4513216, “Probing the Open Global Health Chemical Diversity Library for Multistage-Active Starting Points for Next-Generation Antimalarials” (ACS Infect Dis, 2020) are cytotoxicity values, retold here.

A short description of the data set: Toxicity liver stage against HepG2, at 10uM. The conditions noted are these: human, HepG2-A16-CD81EGFP cells; read-out: INHIBITION
On the set-up: test concentration 10 uM, cell line HepG2-A16-CD81EGFP. The format is cell-based. In a few lines:
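Uninfected HepG2-A16-CD81EGFP cells, 3 × 10^3 per well, 1536-well, plated on prespotted compound at 10 μM final, parasite-free screening media added to match infected plates; puromycin 10 μM positive, DMSO 0.5% negative; run in parallel with 48 h PbLuc assay at 37 °C, 5% CO2; viability by CellTiter-Glo luminescence, normalized to controls.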
Consider `Cc1ccc(CN(CCN(C)C)C(=O)Nc2ccc(C)c(C#N)c2)s1`, for which the cytotoxicity at 10 µM came out at 5.57%. `CC(C)c1cc(CN2CCC(N)CC2)on1`: the cytotoxicity at 10 µM was -10.7%.

For the compound `CC(=O)N1CCCN(C(=O)NCCCNS(C)(=O)=O)CC1`, the cytotoxicity at 10 µM was -10.3%. Regarding `CC(C)[C@@H]1CN(Cc2cnc(C3CCCCC3)nc2)C[C@H]1N(C)C`, the cytotoxicity at 10 µM was -3.18%. The figure for `CC(C)NC(=O)N1CCCCCC1C1CCN(c2ncccn2)CC1` (stereo not given) is -23.2%; for `O=C(O)c1cc(-c2cccs2)nc2c(Cl)cnn12` it is -8.33%. As for `Cc1nc(CN2CCCN(Cc3nc4ccccc4o3)CC2)no1`, the cytotoxicity at 10 µM turned out to be 12.3%. For `COc1ccc(CN2C[C@@H]3CCCO[C@@H]3[C@H](NS(C)(=O)=O)C2)cc1`, the cytotoxicity at 10 µM is -2.83%.

Consider `Cc1nnc(Nc2cccc(C3CCN(Cc4ncc[nH]4)CC3)n2)s1`, for which the cytotoxicity at 10 µM is -24%.

Regarding `CCC(=O)N1CCC(Cc2cc(Nc3ncccn3)ncn2)CC1`, the cytotoxicity at 10 µM is -4.05%. On to `COc1ccc2nc(NC(=O)c3c(C(=O)O)cnn3C)sc2c1`, for which the cytotoxicity at 10 µM was determined as 7.19%. `CCOc1ccc(Oc2cc(CN)ccn2)cc1`: the cytotoxicity at 10 µM was 0.102%.

Turning to `c1ncn(Cc2nnc(C3CCN(C4CCOCC4)CC3)n2C2CC2)n1`, the cytotoxicity at 10 µM is -3.51%. As for `O=C(O)CN1CCC(c2ccccc2)CC1`, the cytotoxicity at 10 µM came to 1.73%. Consider `CN(Cc1ccccc1NCc1ncc[nH]1)C(=O)c1cccs1`, for which the cytotoxicity at 10 µM was -3.21%.

As for `N#Cc1nccnc1NC1CCN(c2c(F)cccc2F)C1` (stereo not given), the cytotoxicity at 10 µM was found to be 5.2%. The figure for `O=C([C@@H]1COC[C@H]2CN(c3ccncn3)C[C@H]21)N1CCCCO1` is -132%; for `O=C(c1ccc[nH]1)N1CCC2(CC1)COCCN(c1nccs1)C2` it is 12.8%. With `CN(C)C(=O)c1cc2ncc(C(=O)NC3CC3)cc2n1C` the figure was -0.931%; with `Cc1ccc2nc(C)c(C)c(C(=O)N3CCC4(CCO4)CC3)c2c1`, 0.707%; with `Cc1csc(N2CCN(C(=O)CCCNc3ncccn3)CC2)n1`, -16.3%. On to `Cc1ccc(-n2cc(C(=O)N3CCCC(n4cccn4)C3)nn2)cc1` (stereo not given), for which the cytotoxicity at 10 µM was -20.3%.

Turning to `COCCN1C(=O)CC[C@@H]2[C@@H]1CCN2S(=O)(=O)C1CC1`, the cytotoxicity at 10 µM was -98.4%. The figure for `CCOCC(O)CN1CCN(C(=O)c2cccnc2OC)CC1` (stereo not given) is -4.71%.

On to `Cc1cc(N2CCC(NC(=O)C3CC3)CC2)nc(-c2ccncc2)n1`, for which the cytotoxicity at 10 µM is -3.71%. The figure for `COCC(=O)NC(C)c1sc(-c2ccccc2F)nc1C` (stereo not given) is 5.41%; for `CCC[C@@H]1CN(C(=O)c2cc(-c3cccs3)n(C)n2)C[C@H]1NS(C)(=O)=O` it is -1.63%. With `CC(C)CCn1nc2ccc(S(=O)(=O)N3CCOCC3)cn2c1=O` the figure was -2.13%. With `O=C1CCc2cc(-c3csc(CCN4CCOC4=O)n3)ccc2N1` the figure was -12.2%; with `O=S(=O)(Cc1ccccc1F)N1CCCC1c1nnc2n1CCCCC2` (stereo not given), 7.17%; with `CCn1cc(-n2cc3nc(N(C)C)[nH]cc-3c2=O)cn1`, 10.2%.

With `CCCN1CCC(N(C)CCC(=O)Nc2ccccc2SC)CC1`, the cytotoxicity at 10 µM was 15.5%. For the compound `CC(C)c1noc(CN(Cc2cccnc2)C2CN3CCC2CC3)n1` (stereo not given), the cytotoxicity at 10 µM is 17.2%. Turning to `CC(=O)N1CC[C@H]2CC(=O)N(Cc3ccc4c(c3)OCO4)CC[C@H]2C1`, the cytotoxicity at 10 µM is -3.91%. Regarding `CC(=O)N1CCC(NC(=O)c2ccc3c(c2O)OC(C)(C)C3)CC1`, the cytotoxicity at 10 µM was 0.519%. With `Cc1ccc(N(CCC#N)C(=O)CCc2cccnc2)cc1C`, the cytotoxicity at 10 µM is -7.68%. Consider `CNC(=O)CN1CCC(NC(=O)C(C)Oc2ccccc2C#N)CC1` (stereo not given), for which the cytotoxicity at 10 µM is 1.97%.

Regarding `COC(=O)C1CN(CC(=O)Nc2cccc(OC)c2)c2ccccc21` (stereo not given), the cytotoxicity at 10 µM amounted to 11.1%. The figure for `CCC1CN(C)c2ccccc2CN1C(=O)Nc1ccccc1OC` (stereo not given) is -1.87%. With `NCc1cnn(-c2ccccc2C(=O)NCc2ccccc2Cl)c1` the figure was -3.52%; with `Cn1ccc(C(=O)N2CCCC2c2cc(CO)[nH]n2)n1` (stereo not given), 4.95%. With `CCc1c(C)sc2c1c(N)nc(=O)n2CCN(C)C` the figure was 3.85%; with `COCCn1cc(C(=O)NCCS(N)(=O)=O)c2ccccc21`, 7.01%; with `Fc1ccc(CNCCn2cccn2)c(Cl)c1`, -1.26%. As to `O=C(c1ccoc1)N1CCCCC1c1nc[nH]n1` (stereo not given), the cytotoxicity at 10 µM was -7.03%. With `O=S(=O)(NC[C@H]1C[C@@H]2CCN1C[C@@H]2CN1CCCC1)c1ccc(Cl)cc1` the figure was -4.38%; with `Cc1noc(CCCC(=O)N2CSCC2C(=O)NCC2CC2)n1` (stereo not given), -44.9%; with `CCc1nnc(CNC(=O)CCC2CCCCN2C)s1` (stereo not given), -147%. With `CCOCC1CN(Cc2ccc(OC)cc2)Cc2nn(C)cc21` (stereo not given) the figure was 3.65%.

Regarding `CCc1ccc(CN2CCN(c3ccc(C(N)=O)cn3)CC2)nc1`, the cytotoxicity at 10 µM amounted to 4.95%.

Turning to `Cc1c(OCC(=O)NCc2ccccc2Cl)c(=O)ccn1C`, the cytotoxicity at 10 µM was -40.5%. With `CCc1nnc2n1CCN(CCC(=O)Nc1cc(C)on1)C2` the figure was 4.23%. With `c1csc(-c2noc(C3CN(Cc4ccc5c(c4)CCO5)C3)n2)c1` the figure was -8.2%. `Cc1ncccc1-c1cc2cccnc2n1CCCNC(=O)C(C)(C)C`: the cytotoxicity at 10 µM was 12.8%. With `Cc1cccc(C2(CNC(C)c3nnc(C)o3)CCCC2)c1` (stereo not given) the figure was 6.73%; with `CC(C)(C)c1nnc(CN2CCCC2c2noc(C3CC3)n2)o1` (stereo not given), -2.75%; with `OCc1ccncc1NCc1cnc(-c2ccccn2)s1`, -17.4%. As for `CSCCc1c(-c2ccccc2)ncn1CC(C)(C)N1CCOCC1`, the cytotoxicity at 10 µM was -47.4%. With `Cc1cs/c(=N\C(=O)Cn2nc(N3CCSCC3)ccc2=O)[nH]1`, the cytotoxicity at 10 µM was determined as 2.33%. With `O[C@H]1[C@H](n2cc(-c3ccccn3)nn2)c2ccccc2C12CCNCC2`, the cytotoxicity at 10 µM was -11.5%. Regarding `Cc1ccc(NC2(C(=O)NCCCN)CCCC2)cc1`, the cytotoxicity at 10 µM is 1.58%. With `COc1c(C2CCCN2C(=O)c2sccc2C#N)c(C)nn1C` (stereo not given) the figure was 3.33%; with `CC(C)NC(=O)N1CC[C@@H]2CN(Cc3cccc(Cl)c3)S(=O)(=O)[C@@H]2CC1`, 4.71%. The figure for `O=C(O)CSc1nc(-c2ccc3c(c2)CCC3)n[nH]1` is 1.88%; for `O=C(c1ccc(Cl)o1)N1CCCC(c2cc(C(F)(F)F)[nH]n2)C1` (stereo not given) it is 2.14%; for `CS(=O)(=O)N1CCC2(CC1)CC(NCC1CC1)c1ccccc12` (stereo not given) it is -111%. With `O=C(c1ccsc1)N1CCCC(c2cc(C(F)(F)F)[nH]n2)C1` (stereo not given), the cytotoxicity at 10 µM is -4.22%. As to `CN(C)C(=O)CO[C@H]1CO[C@@]2(CCN(Cc3ccsc3)C2)C1`, the cytotoxicity at 10 µM was -111%. As for `CCCc1cc(NC(=O)c2cccc(N3CCCNC3=O)c2)n[nH]1`, the cytotoxicity at 10 µM turned out to be 3.14%.

With `CN(Cc1ccc(Br)s1)Cn1nc(-c2ccccc2)oc1=O`, the cytotoxicity at 10 µM came to 4.86%.
